The list is not random: actives were taken first. Their share in the collection is about 5.1%.
STAT1 act: increases IFN-gamma driven STAT1 reporter signal; activation (% of control), % at 5.5 µM; NIH 3T3 STAT1-luciferase reporter, luminescence; 100% = IFN-gamma alone, no compound; 200,000 tested, 2.6% active; AID 932;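 active = activation above the screen-wide mean activation plus 3 SD, cut at about 130% in these data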;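 note: raw ratio to IFN-gamma control signal so 100% means no change and 0% no light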
APP 5'UTR act: activates APP 5'UTR luciferase reporter; SH-SY5Y APP 5'UTR luciferase reporter, luminescence; zero percent = DMSO vehicle wells; activation, % at 2 µM; AID 1276; 190,000 tested, 1% active;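 active = activation above a set limit, based on mean plus 3 SD of controls, cut at about 140% in these data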
STAT3 inh: STAT3 signaling inhibition | inhibition, % at 5.5 µM | AID 862 | U3A cells, IL-6 STAT3-luciferase reporter, luminescence; host cell line lacks STAT1 | 190,000 tested, 0.89% active;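 active = inhibition above the mean inhibition across all screened compounds plus 3 SD, cut at about 44% in these data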;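 note: 0% = DMSO only wells and 100% = 100 µM nifuroxazide control wells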
STAT1 inh: reduces IFN-gamma driven STAT1 reporter signal | inhibition, % at 5.5 µM | AID 920 | 200,000 tested, 0.35% active | NIH 3T3 STAT1-luciferase reporter, luminescence;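 active = inhibition above a set limit, the mean inhibition across all tested compounds plus 3 SD, cut at about 34% in these data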;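 note: 0% = IFN-gamma with DMSO and 100% = IFN-gamma with 300 µM nifuroxazide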
STAT3 act: increases IL-6 driven STAT3 reporter signal; U3A cells, IL-6 STAT3-luciferase reporter, luminescence; 100% = signal with IL-6 EC80 alone; activation (% of control), % at 5.6 µM; 190,000 tested, 0.91% active; AID 871;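 active = activation above the screen-wide mean of compound activation plus 3 SD, cut at about 130% in these data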;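 note: 0% = background luminescence of wells with medium and substrate only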
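Material: STAT3-luciferase reporter U3A cells. Controls: IL-6-treated wells, 100% activation. Read-out: % activation versus median of IL-6-stimulated wells. Probe or stimulus: IL-6 stimulus at 33 ng/mL final. Timing: compound 1 h, then IL-6 6 h at 37 °C. Signal: reporter luminescence signal.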
NF-kB expr up: NF-kB expression increase, human neuronal cells; NF-kB reporter expression; hits give high values; fold change at 12.5 µM; AID 1239; 190,000 tested, 1.6% active; in the data active = fold change above about 3.3
Active calls of the source: *; / = not tested or not shown.

SMILES	STAT1 act	APP 5'UTR act	STAT3 inh	STAT1 inh	STAT3 act	NF-kB expr up
O=C(Nc1ccc([N+](=O)[O-])cc1)Nc1ccc2c(c1)OCCO2	133.7*	132.5	6.1	-39.4	100.2	4.53*
O=C(Nc1ccc2c(c1)OCO2)c1c(F)c(F)c(F)c(F)c1F	102.1	24.4	-3.9	3.0	105.8	1.34
CN1CCN(c2ccc(C(=O)c3ccccc3)cc2[N+](=O)[O-])CC1	108.3	-4.3	10.1	-9.4	95.0	1.75
O=C(NCc1ccncc1)c1ccc(Oc2ccccc2)cc1	88.9	-4.9	30.8	10.5	75.3	1.15
Cc1c2c(n3c(nc4ccccc43)c1C#N)N(CCN1CCOCC1)CC2	93.6	-17.3	5.7	6.7	100.1	0.96
C=CCN(CC=C)C(=O)COC(=O)c1ccc(Sc2ncn[nH]2)c([N+](=O)[O-])c1	98.0	-0.1	0.1	0.2	103.0	1.03
CCCSc1nnc(Nc2ccccc2C)s1	129.4*	49.6	12.4	-32.2	92.8	2.15
O=[N+]([O-])c1cccc2ccc(/C=C/c3ccc(F)cc3)nc12	133.3*	39.2	-37.6	-37.3	134.7*	1.74
COC(=O)c1ccc2nc(NC(=O)C3CCCCC3)sc2c1	124.1	141.1*	-2.1	-26.1	107.0	1.57
CCOC(=O)c1c(C)[nH]c(C(=O)Nc2ccc(NC(C)=O)cc2)c1C	85.6	-13.0	28.3	16.8	79.6	0.94
COC(=O)c1c(C)[nH]c(C(=O)/C=C/c2cccc(Cl)c2)c1C	107.8	74.1	7.1	-8.7	95.9	1.62
CC(=O)Nc1ccc(N/C=C/C(=O)c2ccc(C)o2)cc1	143.3*	24.8	3.9	-41.7	97.9	1.29
COc1cc(C(=O)Nc2ccc(S(=O)(=O)N(C)c3ccccc3)cc2)cc(OC)c1OC	109.0	2.6	2.8	-10.2	100.0	0.48
O=C(/C=C/Nc1ccc([N+](=O)[O-])cc1Br)c1cccc2ccccc12	95.6	149.4*	-10.3	4.9	109.1	1.68
CCOc1ccc(OCc2cccc(C(=O)N3CCOCC3)c2)cc1	24.3	-47.8	96.5*	82.2*	16.6	3.43*
Cc1csc(NC(=O)c2ccc(OCC3CCCO3)cc2)n1 (centres undefined)	43.9	160.0*	60.6*	59.6*	50.6	4.78*
C=CCc1cccc(C=Nc2cc(Br)ccc2O)c1O	72.0	-15.8	4.3	29.7	97.5	1
COc1c(Cl)cc(Cl)cc1C(=O)Nc1ccc(C(=O)O)cc1	103.6	-18.1	-0.4	-4.4	101.5	1.15
Cc1c(Cl)cccc1NC(CC(=O)c1ccccc1)C(=O)O (centres undefined)	93.3	28.0	-21.9	7.6	118.5	1.44
Cc1ccc(CNC(=O)C2CC(c3cccc([N+](=O)[O-])c3)=NO2)cc1 (centres undefined)	101.8	10.8	-2.8	-2.0	106.9	1.01
COC(=O)c1ccc(CSC2=NCCS2)cc1	129.9*	60.6	-12.1	-33.5	110.2	1.86
COc1ccccc1OCc1nc2ccccc2[nH]1	131.7*	83.0	9.8	-34.2	94.8	4.01*
Cc1ccc(C(=O)Nc2ccon2)cc1S(=O)(=O)N1CCOCC1	103.8	-26.6	-0.4	-4.1	101.6	0.97
CC(C)N1C[C@@]23C=C[C@@H](O2)C(C(=O)OCc2ccccc2)[C@H]3C1=O (some centres undefined)	96.3	-6.3	9.6	4.0	93.3	1.28
Cc1ccccc1N=C1Nc2ccccc2CS1	125.6	104.9	32.8	-28.1	79.6	4.63*
SMILES	STAT1 act	APP 5'UTR act	STAT3 inh	STAT1 inh	STAT3 act	NF-kB expr up
COC(=O)c1ccc2nc(Nc3nc4ccc(F)cc4s3)sc2c1	42.9	-42.5	92.5*	63.8*	24.1	2.02
COc1ccccc1C(=O)OCC(=O)NC(=O)NCc1ccccc1	106.6	0.2	12.3	-9.6	93.9	1.24
CCc1cccc2c(C#N)cn(CC(=O)NCc3ccco3)c12	99.3	18.2	5.1	0.8	98.1	1.28
CCOc1ccc(NC(=O)c2ccc(CNc3c(NC4CCCCC4)c(=O)c3=O)cc2)cc1	98.3	7.4	6.9	1.9	101.7	1.16
Cc1sc2ncnc(N3CCCCC3)c2c1C	88.9	/	13.2	12.0	94.3	0.73
CCCCn1c(-c2ccccc2)cnc1SCC(=O)NCCc1ccc(OC)c(OC)c1	134.1*	/	-9.2	-37.9	112.4	1.14
COc1ccc(-n2ncc3c(N4CCC(C(N)=O)CC4)ncnc32)cc1	131.8*	101.9	-16.9	-34.8	120.7	3.77*
COCCn1c(C)cc(C(=O)COC(=O)c2ccc3ncsc3c2)c1C	132.3*	82.9	-4.0	-35.3	106.5	1.05
COc1ccc(N2CCN(S(=O)(=O)c3ccc(Cl)s3)CC2)cc1	93.3	-2.3	7.5	7.6	95.5	0.92
CCOC(=O)c1sc(=NC(=O)c2ccc(Cl)s2)n(C)c1C	150.6*	146.1*	-46.6	-53.9	136.8*	1.47
C/C(=N\Nc1ccccc1)c1cc2ccccc2oc1=O	112.7	14.1	11.5	-15.5	93.8	1.04
N=C1C(c2nc3ccccc3s2)=C(O)CN1C1CCCCC1	147.2*	42.1	-7.7	-53.4	108.5	1.14
[O-]/C(=C(\C(=S)Nc1cccc2ccccc12)[n+]1ccccc1)c1ccc2c(c1)OCCO2	96.2	0.1	-30.9	4.1	133.9*	0.57
COc1ccc(C(=O)CSc2nnc3ccccn23)cc1OC	103.5	11.3	-7.5	-5.9	115.2	1.34
N#CC1=C2Sc3ccccc3N2CCCC1=O	116.0	-2.2	-10.7	-17.5	114.7	1.1
Cc1ccccc1Nc1nnc(SCC(=O)Nc2ccccc2[N+](=O)[O-])s1	107.0	13.1	-26.5	-7.8	126.3	0.81
COc1ccc(NC(=O)Cn2c(=O)n(-c3ccccc3)c(=O)c3sccc32)c(OC)c1	105.1	7.4	-4.3	-3.7	108.1	1.17
CC1CC1C(=O)OCC(=O)Nc1ccccc1Oc1ccccc1 (centres undefined)	94.0	0.1	5.4	6.6	102.7	0.97
Clc1cc(Cl)c2nc(N3CCCCC3)sc2c1	123.7	62.8	-13.1	-26.1	115.2	3.3*
C/C(=N\Nc1cccc2cccnc12)c1ccc(N)cc1	111.4	197.7*	9.2	-14.4	101.2	2.27
NS(=O)(=O)c1cc(C(=O)OCC(=O)NC2CC2)ccc1Cl	101.0	-12.7	8.0	-1.1	96.2	0.96
CCN1CCN(CCNC(=O)CS(=O)(=O)Cc2nc(-c3ccc(C)cc3)oc2C)CC1	96.3	/	12.8	4.1	96.6	0.79
c1ccc(CNc2ncnc3c2oc2ccccc23)nc1	132.0*	55.2	-4.2	-35.1	107.8	1.34
O=C(N/N=C/c1ccncc1)c1ccc2c(c1)OCO2	106.9	0.7	-3.6	-8.7	106.0	1.27
O=c1c2ccccc2nnn1CSc1ncnc2ccccc12	81.6	2.6	-8.2	20.1	110.0	2.27
CN(C)c1ccc(NC(=O)Oc2ccccc2)cc1	130.5*	125.9	-0.2	-32.9	105.5	1.47
c1cnc2c(OCc3nc4ccccc4[nH]3)cccc2c1	143.5*	/	-63.3	-48.5	156.1*	2.73

Assay outcomes deposited in PubChem BioAssay by several laboratories.
